For one compound, IC50 and Activity results are on record in ChEMBL document CHEMBL3877250, “Design, synthesis, and biological evaluation of (2E)-(2-oxo-1, 2-dihydro-3H-indol-3-ylidene)acetate derivatives as anti-proliferative agents through ROS-induced cell apoptosis” (Eur J Med Chem, 2016).

A short description of assay [1]: Cytotoxicity against human OVCAR3 cells after 72 hrs by CCK-8 assay. The format is functional, cell-based. The following applies: OVCAR-3, 72 h. In outline: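 Cells kept in RPMI 1640 with 10% heat-inactivated fetal calf serum and 1% streptomycin/penicillin at 37 °C, 5% CO2. After compound exposure, CCK-8 was added and cells were incubated 4 h at 37 °C, then absorbance was read at 450 nm. Viability is relative to untreated cells (100%). IC50 comes from nonlinear regression, mean of three separate determinations. Single-concentration screen at 20 µM.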

Assay [2] has as its system HCT-116. Nature of the assay: Induction of apoptosis in human HCT116 cells assessed as live cells at 0.5 uM after 48 hrs by Annexin V-FITC/propidium iodide staining based flow cytometry (reference value: 88.7%). Format: functional.
Assay [3] concerns HCT-116. Nature of the assay: Induction of apoptosis in human HCT116 cells assessed as early apoptotic cells at 4 uM after 48 hrs by Annexin V-FITC/propidium iodide staining based flow cytometry (reference value: 3.8%). The format is functional. In outline:
(§1)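 HCT116 seeded at 2×10^5 cells/well, cultured 6 h, then treated 48 h at 0.1, 0.5, 1, 4, 8 or 16 µM; DMSO (0.1%) served as vehicle. Cells washed twice in cold PBS, resuspended in binding buffer with FITC Annexin V and PI for 15 min at RT in the dark, diluted, and run on flow cytometry within 1 h.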
(In general: Flow cytometry measures light scatter and fluorescence of single cells or particles in a stream.)

The test system of assay [4] is HCT-116. The experiment in a line: Induction of apoptosis in human HCT116 cells assessed as early apoptotic cells at 8 uM after 48 hrs by Annexin V-FITC/propidium iodide staining based flow cytometry (reference value: 3.8%). The format is functional.
Assay [5] concerns HCT-116. Nature of the assay: Induction of apoptosis in human HCT116 cells assessed as increase in intracellular reactive oxygen species at 0.17 to 8 uM by DCFH-DA probe-based flow cytometry. Format: functional, cell-based. The following applies: TDE = time-dependent effect. The method, boiled down:
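For the dose series, HCT116 cells were seeded at 5 × 10⁴ cells/well, grown 24 h, then exposed 3 h to DMSO or graded compound levels, with a Rosup positive group. Cells were washed with PBS and serum-free medium, loaded with DCFH-DA (1 μmol/L) in serum-free medium at 37 °C for 20 min, and ROS fluorescence was read by flow cytometry.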

The subject of assay [6] is HCT-116. The experiment in a line: Induction of apoptosis in human HCT116 cells assessed as necrotic cells at 0.1 uM after 48 hrs by Annexin V-FITC/propidium iodide staining based flow cytometry (reference value: 0.8%). The format is functional.
The subject of assay [7] is HCT-116. The experiment in a line: Induction of apoptosis in human HCT116 cells assessed as late apoptotic cells at 0.1 uM after 48 hrs by Annexin V-FITC/propidium iodide staining based flow cytometry (reference value: 6.7%). Format: functional.
The test system of assay [8] is HCT-116. The experiment in a line: Induction of apoptosis in human HCT116 cells assessed as late apoptotic cells at 16 uM after 48 hrs by Annexin V-FITC/propidium iodide staining based flow cytometry (reference value: 6.7%). Format: functional.
Assay [9] relates to HCT-116. The experiment in a line: Induction of apoptosis in human HCT116 cells assessed as increase in intracellular reactive oxygen species at 2 to 3 hrs by DCFH-DA probe-based flow cytometry. Format: functional, cell-based.
For assay [10], the system named is HCT-116. Nature of the assay: Induction of apoptosis in human HCT116 cells after 48 hrs by Annexin V-FITC/propidium iodide staining based flow cytometry. The format is functional, cell-based. In outline:
as §1

As to `CC(C)(C)OC(=O)/C=C1/C(=O)Nc2ccccc21`, the IC50 in assay [1] was 6.55 µM. Further, the Activity is 89% in [2]; 3.6% in assay [3]; 7.1% in assay [4]; “Tde” in assay [5]; 0.6% in assay [6]; 6.2% in assay [7]. Moreover, the Activity in assay [8] was 69.1%; in [9] it was “Dose-dependent effect”; in [10], “Dose-dependent effect”.

A word on the IC50: it is the point on the concentration scale where inhibition reaches its midpoint. A low value points to higher potency.
